Measured values: ChEMBL document CHEMBL4052597, “Symmetrically Substituted Xanthone Amphiphiles Combat Gram-Positive Bacterial Resistance with Enhanced Membrane Selectivity” (J Med Chem, 2017)
Values after ≈ are worked out from the molar mass of the structure shown. Active and inactive are the calls of the source. The calls are words filed in the database; no cut-off is given here.

Columns and labels:
Staphylococcus aureus [1] = test: Antibacterial activity against Staphylococcus aureus ATCC 29213 infected in C57BL6 mouse cornea assessed as decrease in number of viable bacteria at 0.5% administered topically at 2 hrs interval for 4 times starting on day 1 post infection measured post last dose relative to control; assay type: functional
Staphylococcus aureus [2] = test: Antibacterial activity against methicillin-resistant Staphylococcus aureus DB57964 after 24 hrs by two fold dilution assay; assay type: functional; conditions: DB57964, 24 h
Outline: (§1)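 CLSI broth macrodilution in cation-adjusted Mueller-Hinton broth. Compounds were dissolved in DMF and diluted in PBS to a 1000 µg/mL stock, then serially 2-fold diluted in CA-MHB. The inoculum came from colonies on 18-20 h TSA plates (direct colony suspension), adjusted to ~5×10^5 CFU/mL. Incubation was 24 h at 35 °C. MIC is the lowest concentration with no visible growth versus control. Biological replicates.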

Staphylococcus aureus [3] = test: Antibacterial activity against methicillin-resistant Staphylococcus aureus DM 21455 after 24 hrs by two fold dilution assay; assay type: functional; conditions: DM 21455, 24 h; outline: as §1
Staphylococcus aureus [4] = test: Antibacterial activity against methicillin-sensitive Staphylococcus aureus DM4299 after 24 hrs by two fold dilution assay; assay type: functional; conditions: DM4299, 24 h; outline: as §1
Bacillus cereus = test: Antibacterial activity against Bacillus cereus ATCC 11778 after 24 hrs by two fold dilution assay; assay type: functional; conditions: ATCC 11778, 24 h
Outline: (§2)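 Broth macro-dilution per CLSI in cation-adjusted Mueller-Hinton broth; compounds dissolved in DMF, diluted in PBS to 1000 µg/mL stock, then serial 2-fold dilutions in CA-MHB in tubes. Inoculum from 18-20 h TSA colonies (direct colony suspension), adjusted to about 5× 10^5 CFU/mL. MIC read after 24 h at 35 °C as lowest concentration with no visible growth; biological replicates.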

Staphylococcus aureus [5] = test: Antibacterial activity against methicillin-sensitive Staphylococcus aureus ATCC 29737 after 24 hrs by two fold dilution assay; assay type: functional; conditions: ATCC 29737, 24 h; outline: as §1
Staphylococcus aureus [6] = test: Disruption of cytoplasmic membrane in Staphylococcus aureus isolate DM4001R at 2 times MIC after 3000 secs by SYTOX green dye based fluorescence assay; assay type: functional
Outline: (§3)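 Clinical S. aureus isolate DM4001R incubated with SYTOX Green plus compound; membrane permeabilization read as increased fluorescence intensity. Measurements replicated.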

Enterococcus hirae = test: Antibacterial activity against Enterococcus hirae ATCC 9790 after 24 hrs by two fold dilution assay; assay type: functional; conditions: ATCC 9790, 24 h; outline: as §2
Staphylococcus aureus [7] = test: Antibacterial activity against methicillin-resistant Staphylococcus aureus ATCC 43300 after 24 hrs by two fold dilution assay; assay type: functional; conditions: ATCC 43300, 24 h; outline: as §1
Staphylococcus aureus [8] = test: Antibacterial activity against methicillin-sensitive Staphylococcus aureus ATCC 29213 after 24 hrs by two fold dilution assay; assay type: functional; conditions: ATCC 29213, 24 h; outline: as §1
Staphylococcus aureus [9] = test: Antibacterial activity against methicillin-sensitive Staphylococcus aureus ATCC 6538 after 24 hrs by two fold dilution assay; assay type: functional; conditions: ATCC 6538, 24 h; outline: as §1
Lipid bilayer [10] = test: Induction of membrane damage in DOPC/cholesterol large unilamellar vesicles assessed as calcein leakage at compound to lipid ratio of 1:16 after 1 hr by fluorescence assay relative to control
Outline: (§4)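 100 nm calcein-loaded LUVs made by film hydration; lipid content set by total phosphorus assay. DOPC/cholesterol (3:1, w/w) mimics mammalian and DOPE/DOPG (3:1, w/w) bacterial membranes. Compound in DMF added at lipid-to-compound ratio 16 (6.25 µM compound), final DMF limited to 0.5%. Fluorescence monitored at ex 490/em 520 nm for 1 hour; replicated.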

Enterococcus faecium [11] = test: Antibacterial activity against vancomycin A-resistant Enterococcus faecium VRE 1007 after 24 hrs by two fold dilution assay; assay type: functional; conditions: VRE 1007, 24 h; outline: as §1
[12] = Solubility of the compound in water; assay type: physicochemical; conditions: buffer
Staphylococcus aureus [13] = test: Bactericidal activity against methicillin-resistant Staphylococcus aureus DM21455 assessed as log reduction in bacterial load at 4 times MIC after 10 mins by time kill assay; assay type: functional
Outline: (§5)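 MRSA DM21455 was taken from colonies on 18-22 h TSA plates and diluted to 10^5~10^6 CFU/mL in PBS. Cells were exposed to 0.5×, 1×, 2× and 4× MIC at 35 °C, with a PBS control. Samples were taken at 10 min, 30 min, 1, 2, 4 and 8 h, 10-fold diluted in PBS and plated on MHA. Colonies were counted after 24-48 h at 35 °C. Replicated.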

Staphylococcus aureus [14] = test: Antibacterial activity against methicillin-resistant Staphylococcus aureus ATCC BAA-38 after 24 hrs by two fold dilution assay; assay type: functional; conditions: ATCC BAA-38, 24 h; outline: as §1
Staphylococcus aureus [15] = test: Antibacterial activity against methicillin-sensitive Staphylococcus aureus DM4400R after 24 hrs by two fold dilution assay; assay type: functional; outline: as §1
Staphylococcus aureus [16] = test: Antibacterial activity against methicillin-resistant Staphylococcus aureus DB6506 after 24 hrs by two fold dilution assay; assay type: functional; conditions: DB6506, 24 h; outline: as §1
Staphylococcus aureus [17] = test: Antibacterial activity against Staphylococcus aureus ATCC 29213 at 0.5 times MIC after 17 serial passages; assay type: functional
Outline: (§6)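 Serial-passage resistance selection in S. aureus ATCC29213. MIC was determined by CA-MHB broth macrodilution (2-fold dilutions, ~5×10^5 CFU/mL, 35 °C). Cells grown at 0.5× MIC were recovered and used to prepare the inoculum for the next MIC assay, with MIC change read after each 24 h/35 °C round. This was repeated for 17 passages, or 30 passages for one compound. Replicated.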

Staphylococcus aureus [18] = test: Antibacterial activity against methicillin-resistant Staphylococcus aureus ATCC 700699 after 24 hrs by two fold dilution assay; assay type: functional; conditions: Mu50, 24 h; outline: as §1
Enterococcus faecalis = test: Antibacterial activity against Enterococcus faecalis ATCC 29212 after 24 hrs by two fold dilution assay; assay type: functional; conditions: ATCC 29212, 24 h; outline: as §2
Enterococcus faecium [19] = test: Antibacterial activity against vancomycin A-resistant Enterococcus faecium VRE 1006 after 24 hrs by two fold dilution assay; assay type: functional; conditions: VRE 1006, 24 h; outline: as §1
Enterococcus faecium [20] = test: Antibacterial activity against vancomycin A-resistant Enterococcus faecium VRE 1008 after 24 hrs by two fold dilution assay; assay type: functional; conditions: VRE 1008, 24 h; outline: as §1
Staphylococcus aureus [21] = test: Antibacterial activity against methicillin-sensitive Staphylococcus aureus DM4583R after 24 hrs by two fold dilution assay; assay type: functional; outline: as §1
Staphylococcus aureus [22] = test: Antibacterial activity against methicillin-resistant Staphylococcus aureus DM 9808R after 24 hrs by two fold dilution assay; assay type: functional; outline: as §1
Staphylococcus aureus [23] = test: Antibacterial activity against methicillin-resistant Staphylococcus aureus DB68004 after 24 hrs by two fold dilution assay; assay type: functional; conditions: DB68004, 24 h; outline: as §1
Staphylococcus aureus [24] = test: Bactericidal activity against methicillin-resistant Staphylococcus aureus DM21455 assessed as log reduction in bacterial load at 2 times MIC after 2 hrs by time kill assay; assay type: functional; outline: as §5
Staphylococcus aureus [25] = test: Antibacterial activity against Staphylococcus aureus DM 4001R after 24 hrs by two fold dilution assay; assay type: functional; outline: as §1
Staphylococcus aureus [26] = test: Antibacterial activity against Staphylococcus aureus ATCC 700699 infected in C57BL6 mouse cornea assessed as decrease in number of viable bacteria at 0.5% administered topically at 2 hrs interval for 4 times starting on day 1 post infection measured post last dose relative to control; assay type: functional, Mu50
Lipid bilayer [27] = test: Induction of membrane damage in DOPE/DOPG large unilamellar vesicles assessed as calcein leakage at compound to lipid ratio of 1:16 after 1 hr by fluorescence assay relative to control; outline: as §4
[28] = Cytotoxicity against human corneal fibroblasts assessed as reduction in cell viability up to 250 uM after 4 hrs by CytoTox-ONE reagent-based LDH assay relative to control; conditions: corneal fibroblast
Outline: (§7)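 Human corneal fibroblasts exposed to compound; cytotoxicity taken from LDH leakage, with cells treated with 1% triton X-100 as positive control. Measurements replicated.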

Staphylococcus aureus [29] = test: Disruption of membrane in Staphylococcus aureus isolate DM4001R assessed as increase in ATP leakage at 4 times MIC after 1 hr by ATP bioluminescent assay relative to control; assay type: functional
Outline: (§8)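 S. aureus DM4001 grown to exponential phase, washed three times in 20 mM PBS (pH 7), resuspended to OD600 0.2. Compound added, suspensions held 1 hour at 37 °C, then centrifuged. Supernatant mixed with luciferase/luciferin enzyme mix; extracellular ATP quantified by luminescence. Replicated.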

Staphylococcus aureus [30] = test: Bactericidal activity against methicillin-resistant Staphylococcus aureus DM21455 assessed as log reduction in bacterial load at 2 times MIC after 30 mins by time kill assay; assay type: functional; outline: as §5
Staphylococcus aureus [31] = test: Antibacterial activity against Staphylococcus aureus ATCC 29213 at 0.5 times MIC after 30 serial passages; assay type: functional; outline: as §6
[32] = Cytotoxicity against human corneal fibroblasts assessed as reduction in cell viability at 100 uM after 4 hrs by CytoTox-ONE reagent-based LDH assay; conditions: corneal fibroblast; outline: as §7
Staphylococcus aureus [33] = test: Disruption of membrane in Staphylococcus aureus isolate DM4001R assessed as […] in ATP leakage at 200 ug/ml after 1 hr by ATP bioluminescent assay relative to control; assay type: functional; parameters: scale not given: the % may be the effect or the level left; outline: as §8
Staphylococcus aureus [34] = test: Disruption of cytoplasmic membrane in Staphylococcus aureus isolate DM4001R at 100 ug/ml after 3000 secs by SYTOX green dye based fluorescence assay; assay type: functional; outline: as §3

SMILES | MIC (Staphylococcus aureus [2]) [µg/mL] | MIC (Staphylococcus aureus [3]) [µg/mL] | MIC (Staphylococcus aureus [4]) [µg/mL] | MIC (Bacillus cereus) [µg/mL] | MIC (Staphylococcus aureus [5]) [µg/mL] | Activity (Staphylococcus aureus [6]) | MIC (Enterococcus hirae) [µg/mL] | MIC (Staphylococcus aureus [7]) [µg/mL] | MIC (Staphylococcus aureus [8]) [µg/mL] | MIC (Staphylococcus aureus [9]) [µg/mL] | Activity (Lipid bilayer [10]) [%] | MIC (Enterococcus faecium [11]) [µg/mL] | solubility [12] | log(activity) (Staphylococcus aureus [13]) | MIC (Staphylococcus aureus [14]) [µg/mL] | MIC (Staphylococcus aureus [15]) [µg/mL] | MIC (Staphylococcus aureus [16]) [µg/mL] | MIC (Staphylococcus aureus [22]) [µg/mL] | MIC (Staphylococcus aureus [25]) [µg/mL] | Activity (Lipid bilayer [27]) [%] | also measured
COC(=O)[C@H](CCCNC(=N)N)NC(=O)COc1cc(OCC=C(C)C)cc2oc3cc(OCC=C(C)C)cc(OCC(=O)N[C@@H](CCCNC(=N)N)C(=O)OC)c3c(=O)c12 | 1.56 (≈ 1.83 µM) | 1.56 (≈ 1.83 µM) | 3.13 (≈ 3.67 µM) | 3.13 (≈ 3.67 µM) | 0.78 (≈ 0.914 µM) | Active | 6.25 (≈ 7.33 µM) | 1.56 (≈ 1.83 µM) | 3.13 (≈ 3.67 µM) | 0.78 (≈ 0.914 µM) | < 20 | 6.25 (≈ 7.33 µM) | Soluble | 3 | 3.13 (≈ 3.67 µM) | 0.78 (≈ 0.914 µM) | 1.56 (≈ 1.83 µM) | 0.78 (≈ 0.914 µM) | 0.78 (≈ 0.914 µM) | 58.7 | Activity (Staphylococcus aureus [1]): 98.5%; Activity (Staphylococcus aureus [17]): Active; MIC (Staphylococcus aureus [18]): 3.13 µg/mL (≈ 3.67 µM); MIC (Enterococcus faecalis): 3.13 µg/mL (≈ 3.67 µM); MIC (Enterococcus faecium [19]): 6.25 µg/mL (≈ 7.33 µM); MIC (Enterococcus faecium [20]): 6.25 µg/mL (≈ 7.33 µM); MIC (Staphylococcus aureus [21]): 1.56 µg/mL (≈ 1.83 µM); MIC (Staphylococcus aureus [23]): 3.13 µg/mL (≈ 3.67 µM); log(activity) (Staphylococcus aureus [24]): 3; Activity (Staphylococcus aureus [26]): 92.8%; Activity [28]: Non-Toxic; Activity (Staphylococcus aureus [29]): 59.6%
COC(=O)[C@H](CCCNC(=N)N)NC(=O)[C@H](CCCNC(=N)N)NC(=O)COc1cc(OCC=C(C)C)cc2oc3cc(OCC=C(C)C)cc(OCC(=O)N[C@@H](CCCNC(=N)N)C(=O)N[C@@H](CCCNC(=N)N)C(=O)OC)c3c(=O)c12 | 1.56 (≈ 1.34 µM) | 3.13 (≈ 2.69 µM) | 1.56 (≈ 1.34 µM) | 3.13 (≈ 2.69 µM) | 1.56 (≈ 1.34 µM) | Active | 6.25 (≈ 5.36 µM) | 1.56 (≈ 1.34 µM) | 3.13 (≈ 2.69 µM) | 1.56 (≈ 1.34 µM) | < 20 | 1.56 (≈ 1.34 µM) | Soluble | 3 | 3.13 (≈ 2.69 µM) | 3.13 (≈ 2.69 µM) | 1.56 (≈ 1.34 µM) | 3.13 (≈ 2.69 µM) | 1.56 (≈ 1.34 µM) | 63.3 | log(activity) (Staphylococcus aureus [30]): 3; MIC (Staphylococcus aureus [18]): 1.56 µg/mL (≈ 1.34 µM); MIC (Enterococcus faecalis): 6.25 µg/mL (≈ 5.36 µM); MIC (Enterococcus faecium [19]): 1.56 µg/mL (≈ 1.34 µM); MIC (Enterococcus faecium [20]): 3.13 µg/mL (≈ 2.69 µM); MIC (Staphylococcus aureus [21]): 3.13 µg/mL (≈ 2.69 µM); MIC (Staphylococcus aureus [23]): 1.56 µg/mL (≈ 1.34 µM); Activity (Staphylococcus aureus [31]): Active; Activity [28]: 27.4%; Activity (Staphylococcus aureus [29]): 66.4%; Activity [32]: Non-Toxic
O=c1c2c(O)cc(O)cc2oc2cc(O)cc(O)c12 |  | > 50 |  | > 50 |  |  |  |  |  |  | < 20 |  |  |  |  |  |  | > 50 | > 50 | 11.7 | Activity (Staphylococcus aureus [33]): 6.9%; Activity (Staphylococcus aureus [34]): inactive
